Reference: ChEMBL document CHEMBL4038305, “Benzoxaborole Antimalarial Agents. Part 5. Lead Optimization of Novel Amide Pyrazinyloxy Benzoxaboroles and Identification of a Preclinical Candidate” (J Med Chem, 2017)

Tests used:
Rattus norvegicus [1] = experiment: Genotoxicity in rat assessed as micronuclei in polychromatic erythrocyte cells in bone marrow at 500 to 2000 mg/kg administered via oral gavage measured after 24 to 48 hrs post dose by micronucleus assay; assay type: toxicity, organism-based; conditions: in vivo
Plasmodium berghei [2] = experiment: Antimalarial activity against Plasmodium berghei infected in Swiss Webster mouse assessed as mouse survival rate at 11 mg/kg administered once daily via oral gavage for 4 consecutive days beginning 1 hr after infection measured on day 13 post infection relative to control; assay type: functional
In short: (§1)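 Mice given an intraperitoneal injection of P. berghei-infected erythrocytes taken from a previously infected animal. Oral dosing once daily for 4 consecutive days, starting 1 h after infection. Vehicle: polyethylene glycol 300/propylene glycol/water (weight ratio 55/25/20). Percent survival recorded daily from day 4 to day 20. Chloroquine 30 mg/kg and vehicle-only groups served as controls.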

[3] = AUC (0 to infinity) in Sprague-Dawley rat at 5 mg/kg, po via gavage by HPLC/MS analysis; assay type: ADME, organism-based; set-up: dose 5 mg/kg, route oral, time infinity; conditions: in vivo
[4] = Oral bioavailability in Beagle dog at 5 mg/kg by HPLC/MS analysis; assay type: ADME, organism-based, Canis lupus familiaris; conditions: in vivo
In short: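 Female CD-1 mice, male SD rats or beagle dogs given 5 mg/kg by iv injection or oral gavage. Formulation was PEG300/propylene glycol/water 55/25/20, pH 6. Blood samples analysed by HPLC–MS/MS; parameters include AUC0-inf extrapolated to infinity and terminal half-life.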

Plasmodium falciparum [5] = experiment: Antimalarial activity against Plasmodium falciparum TM90C2B infected in human erythrocytes assessed as reduction in [3H]-hypoxanthine incorporation preincubated for 24 hrs followed by [3H]-hypoxanthine addition measured after 24 hrs by scintillation counting method; assay type: functional, cell-based
Plasmodium falciparum [6] = experiment: Antimalarial activity against Plasmodium falciparum FCB infected in human erythrocytes assessed as reduction in [3H]-hypoxanthine incorporation preincubated for 24 hrs followed by [3H]-hypoxanthine addition measured after 24 hrs by scintillation counting method; assay type: functional, cell-based
Salmonella typhimurium [7] = experiment: Genotoxicity in Salmonella typhimurium TA98 assessed as number of revertants per plate at 5 ug/plate in absence of rat liver S9 fraction by Ames test (reference value: 14 +/- 6); assay type: toxicity; conditions: salmonella enterica subsp. enterica serovar typhimurium
Salmonella typhimurium [8] = experiment: Genotoxicity in Salmonella typhimurium TA100 assessed as number of revertants per plate at 15 ug/plate in absence of rat liver S9 fraction by Ames test (reference value: 154 +/- 9); assay type: toxicity; conditions: salmonella enterica subsp. enterica serovar typhimurium
Salmonella typhimurium [9] = experiment: Genotoxicity in Salmonella typhimurium TA100 assessed as number of revertants per plate at 50 ug/plate in absence of rat liver S9 fraction by Ames test (reference value: 154 +/- 9); assay type: toxicity; conditions: salmonella enterica subsp. enterica serovar typhimurium
Salmonella typhimurium [10] = experiment: Genotoxicity in Salmonella typhimurium TA100 assessed as number of revertants per plate at 5000 ug/plate in presence of rat liver S9 fraction by Ames test (reference value: 141 +/- 1); assay type: toxicity; conditions: salmonella enterica subsp. enterica serovar typhimurium
Salmonella typhimurium [11] = experiment: Genotoxicity in Salmonella typhimurium TA1535 assessed as number of revertants per plate at 15 ug/plate in absence of rat liver S9 fraction by Ames test (reference value: 10 +/- 3); assay type: toxicity; conditions: salmonella enterica subsp. enterica serovar typhimurium
Salmonella typhimurium [12] = experiment: Genotoxicity in Salmonella typhimurium TA1535 assessed as number of revertants per plate at 500 ug/plate in absence of rat liver S9 fraction by Ames test (reference value: 10 +/- 3); assay type: toxicity; conditions: salmonella enterica subsp. enterica serovar typhimurium
Salmonella typhimurium [13] = experiment: Genotoxicity in Salmonella typhimurium TA1535 assessed as number of revertants per plate at 1500 ug/plate in absence of rat liver S9 fraction by Ames test (reference value: 10 +/- 3); assay type: toxicity; conditions: salmonella enterica subsp. enterica serovar typhimurium
Salmonella typhimurium [14] = experiment: Genotoxicity in Salmonella typhimurium TA1535 assessed as number of revertants per plate at 50 ug/plate in presence of rat liver S9 fraction by Ames test (reference value: 10); assay type: toxicity; conditions: salmonella enterica subsp. enterica serovar typhimurium
Salmonella typhimurium [15] = experiment: Genotoxicity in Salmonella typhimurium TA1535 assessed as number of revertants per plate at 5000 ug/plate in presence of rat liver S9 fraction by Ames test (reference value: 10); assay type: toxicity; conditions: salmonella enterica subsp. enterica serovar typhimurium
Salmonella typhimurium [16] = experiment: Genotoxicity in Salmonella typhimurium TA1537 assessed as number of revertants per plate at 1.5 ug/plate in absence of rat liver S9 fraction by Ames test (reference value: 19 +/- 9); assay type: toxicity; conditions: salmonella enterica subsp. enterica serovar typhimurium
Salmonella typhimurium [17] = experiment: Genotoxicity in Salmonella typhimurium TA1537 assessed as number of revertants per plate at 15 ug/plate in absence of rat liver S9 fraction by Ames test (reference value: 19 +/- 9); assay type: toxicity; conditions: salmonella enterica subsp. enterica serovar typhimurium
Salmonella typhimurium [18] = experiment: Genotoxicity in Salmonella typhimurium TA1537 assessed as number of revertants per plate at 150 ug/plate in presence of rat liver S9 fraction by Ames test (reference value: 11 +/- 4); assay type: toxicity; conditions: salmonella enterica subsp. enterica serovar typhimurium
Escherichia coli = experiment: Genotoxicity in Escherichia coli WP2uvrA assessed as number of revertants per plate at 5 ug/plate in presence of rat liver S9 fraction by Ames test (reference value: 42 +/- 6); assay type: toxicity
Lymphocyte [19] = experiment: Genotoxicity in human lymphocytes assessed as replication index at 160 ug/mL after 3 hrs in presence of rat liver S9 fraction by micronucleus assay relative to control; assay type: toxicity, cell-based; conditions: s9, 3 h
In short: (§2)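 Human lymphocytes exposed for 3 h with or without rat liver S9, or 28 h without S9, with 1% DMSO as vehicle control. Replication index = (binucleated + 2 × multinucleated cells)/total cells. Cytotoxicity (%) = 100 − (RI treated/RI vehicle) × 100.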

Lymphocyte [20] = experiment: Genotoxicity in human lymphocytes assessed as replication index at 80 ug/mL after 3 hrs in absence of rat liver S9 fraction by micronucleus assay relative to control; assay type: toxicity, cell-based; in short: as §2
Rattus norvegicus [21] = experiment: Genotoxicity in rat assessed as change in polychromatic erythrocytes in bone marrow at 1000 mg/kg administered via oral gavage measured after 24 hrs post dose by micronucleus assay relative to control; assay type: toxicity, organism-based; conditions: in vivo
Rattus norvegicus [22] = experiment: Genotoxicity in rat assessed as change in polychromatic erythrocytes in bone marrow at 2000 mg/kg administered via oral gavage measured after 48 hrs post dose by micronucleus assay relative to control; assay type: toxicity, organism-based; conditions: in vivo
Rattus norvegicus [23] = experiment: Genotoxicity in rat assessed as micronucleated polychromatic erythrocytes in bone marrow at 2000 mg/kg administered via oral gavage measured after 24 hrs post dose by micronucleus assay (reference value: 0.07 +/- 0.05%); assay type: toxicity, organism-based; conditions: in vivo
Rattus norvegicus [24] = experiment: Genotoxicity in rat assessed as micronucleated polychromatic erythrocytes in bone marrow at 1000 mg/kg administered via oral gavage measured after 24 hrs post dose by micronucleus assay (reference value: 0.07 +/- 0.05%); assay type: toxicity, organism-based; conditions: in vivo
Plasmodium berghei [25] = experiment: Antimalarial activity against Plasmodium berghei infected in Swiss Webster mouse assessed as mouse survival rate at 3 mg/kg administered once daily via oral gavage for 4 consecutive days beginning 1 hr after infection measured on day 4 post infection relative to control; assay type: functional
In short: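 P. berghei-infected erythrocytes taken from a previously infected mouse were injected intraperitoneally. Oral dosing, once daily for 4 consecutive days, began 1 h after infection, in polyethylene glycol 300/propylene glycol/water (55/25/20 by weight). Chloroquine at 30 mg/kg was the positive control, with a vehicle-only group. Percent survival was recorded daily from day 4 to day 20.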

Plasmodium berghei [26] = experiment: Antimalarial activity against Plasmodium berghei infected in Swiss Webster mouse assessed as mouse survival rate at 0.3 mg/kg administered once daily via oral gavage for 4 consecutive days beginning 1 hr after infection measured on day 6 post infection relative to control; assay type: functional; in short: as §1
Plasmodium berghei [27] = experiment: Antimalarial activity against Plasmodium berghei infected in Swiss Webster mouse assessed as mouse survival rate at 0.3 mg/kg administered once daily via oral gavage for 4 consecutive days beginning 1 hr after infection measured on day 8 post infection relative to control; assay type: functional; in short: as §1

Compound: Cc1c(Oc2cnc(C(=O)NCCO)cn2)ccc2c1B(O)OC2
- Activity (Rattus norvegicus [1]): Non-Toxic

Compound: Cc1c(Oc2cnc(C(=O)N3CC(O)(C(C)C)C3)cn2)ccc2c1B(O)OC2
- survival at 11 mg/kg (Plasmodium berghei [2]): 20%

Compound: Cc1c(Oc2cnc(C(=O)N3CC(C)(O)C3)cn2)ccc2c1B(O)OC2
- AUC(0-inf) [3]: 20800 ng·h/mL
- bioavailability [4]: 127%
- IC50 (Plasmodium falciparum [5]): 0.06 µM
- IC50 (Plasmodium falciparum [6]): 0.066 µM
- Activity (Salmonella typhimurium [7]): 12
- Activity (Salmonella typhimurium [8]): 126
- Activity (Salmonella typhimurium [9]): 132
- Activity (Salmonella typhimurium [10]): 31
- Activity (Salmonella typhimurium [11]): 13
- Activity (Salmonella typhimurium [12]): 5
- Activity (Salmonella typhimurium [13]): 7
- Activity (Salmonella typhimurium [14]): 11
- Activity (Salmonella typhimurium [15]): 6
- Activity (Salmonella typhimurium [16]): 15
- Activity (Salmonella typhimurium [17]): 10
- Activity (Salmonella typhimurium [18]): 12
- Activity (Escherichia coli): 37
- Activity (Lymphocyte [19]): 8%
- Activity (Lymphocyte [20]): 3%
- Activity (Rattus norvegicus [21]): 0%
- Activity (Rattus norvegicus [22]): -12%
- Activity (Rattus norvegicus [23]): 0.09%
- Activity (Rattus norvegicus [24]): 0.08%

Compound: Cc1c(Oc2cnc(C(=O)NC(C)CO)cn2)ccc2c1B(O)OC2 (stereo not drawn)
- survival at 3 mg/kg (Plasmodium berghei [25]): 100%
- survival at 0.3 mg/kg (Plasmodium berghei [26]): 20%
- survival at 0.3 mg/kg (Plasmodium berghei [27]): 0%
